Holding throughout (assay type): functional, cell-based
Experiment [1] relates to A549. Briefly: Anticancer activity against human A549 cells assessed as cell viability at 60 uM after 48 hrs by phase contrast microscopy. Put shortly: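 A549 lung cancer cells grown in RPMI 1640 with 10% bovine calf serum and 80 U/ml gentamicin at 37 °C, 5% CO2, seeded at 6250/cm². After 48 h exposure, cells inspected by phase contrast microscopy for morphology and cell number.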

The test system of experiment [2] is A549. Description: Anticancer activity against human A549 cells assessed as upregulation of LC3-2 expression at 60 uM after 48 hrs by Western blot analysis. Put shortly: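 After 48 h treatment, A549 cells washed in ice-cold PBS and lysed in 0.5% SDS buffer (25 mM Tris-HCl pH 7.5, EDTA, NaCl, PMSF, protease inhibitors). Protein measured by Bradford. Equal protein run on 15% SDS-PAGE, transferred to PVDF, probed overnight at 4 °C with primary antibody, β-actin as loading control. HRP secondary, chemiluminescent detection on film, bands quantified by densitometry.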
A general note: Immunoblotting shows a protein as a band on a membrane.

For experiment [3], the system named is A549. Briefly: Induction of apoptosis in human A549 cells assessed as morphological changes at 60 uM after 48 hrs by Hoechst 33258 staining-based fluorescence microscopy. In outline: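 A549 cells exposed 48 h, stained with Hoechst 33258 and examined by fluorescence microscopy for chromatin condensation and nuclear DNA fragmentation.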
The test system of experiment [4] is A549. Description: Induction of necrosis in human A549 cells assessed as LDH release at 60 uM after 48 hrs. Put shortly:
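LDH activity measured in culture medium of A549 cells after 48 h exposure and compared with control cells.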
On the technique in general: Release of lactate dehydrogenase indicates damage to the cell membrane.

Experiment [5] concerns A549. Description: Cell cycle arrest in human A549 cells assessed as accumulation in G1 phase at 60 uM after 48 hrs using propidium iodide staining by flow cytometry (reference value: 22%). (In general: Flow cytometry measures light scatter and fluorescence of single cells or particles in a stream.)

Calls of active or inactive are those of the source. The calls are words filed in the database; no cut-off is given here.

For `COc1ccc(C(O)Cn2nc(-c3ccc(Cl)cc3)cc2CO)cc1` (stereo unspecified), the result in experiment [1] was inactive.

For the compound `OCc1cc(-c2ccc(Cl)cc2)nn1CC(O)c1ccc(Cl)cc1` (stereo unspecified), the outcome in experiment [2] was Active. The result in experiment [3] and in experiment [4] was inactive.

For the compound `COc1ccc(-c2cc(CO)n(CC(O)c3ccc(Cl)cc3)n2)cc1` (stereo unspecified), the outcome in experiment [2] was Active. Moreover, the outcome in experiment [5], in experiment [3] and in experiment [4] was inactive.

For the compound `COc1ccc(C(O)Cn2nc(-c3ccccc3)cc2CO)cc1` (stereo unspecified), the outcome in experiment [1] was inactive.

For the compound `COc1ccc(-c2cc(CO)n(CC(O)c3ccccc3)n2)cc1` (stereo unspecified), the result in experiment [1] was inactive.

For the compound `COc1ccc(-c2cc(CO)n(CC(O)c3ccc(OC)cc3)n2)cc1` (stereo unspecified), in experiment [1], the outcome was inactive.

`OCc1cc(-c2ccccc2)nn1CC(O)c1ccccc1` (stereo unspecified): the result in experiment [1] was inactive.

For `OCc1cc(-c2ccc(Cl)cc2)nn1CC(O)c1ccccc1` (stereo unspecified), the outcome in experiment [1] was inactive.

`OCc1cc(-c2ccccc2)nn1CC(O)c1ccc(Cl)cc1` (stereo unspecified): the result in experiment [2] was Active. Besides, the outcome in experiment [3] and in experiment [4] was inactive.

For the origin of these results see ChEMBL document CHEMBL1629499, “Synthesis, crystal structure and biological evaluation of novel 2-(5-(hydroxymethyl)-3-phenyl-1H-pyrazol-1-yl)-1-phenylethanol derivatives” (Eur J Med Chem, 2010).
